Results reported in ChEMBL document CHEMBL1141164, “Design and synthesis of a series of melamine-based nitroheterocycles with activity against Trypanosomatid parasites” (J Med Chem, 2005).
Values joined by “and” are separate entries in the source; they are usually repeats but may differ in a detail not shown here. Equal values may be shown once.

Key:
Trypanosoma cruzi [1] = assay: In vitro inhibitory concentration against intracellular amastigotes of Trypanosoma cruzi in rat skeletal myoblasts incubated for 37 degree C for 4 days; type: functional, organism-based; conditions: 96 h
Outline: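 L-6 myoblasts seeded at 2000 cells/well in RPMI 1640 with 10% FBS and 2 mM L-glutamine. After 24 h, 5000 T. cruzi Tulahuen C2C4 (LacZ) trypomastigotes added with serial drug dilution. Incubated 4 days at 37 °C in 5% CO2, then CPRG/Nonidet added.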

[2] = system: Trypanosoma brucei brucei; assay: In vitro inhibitory concentration against blood stream Trypanosoma brucei brucei AT1 wild type incubated for 72 h at 37 degree C; type: functional, organism-based
Outline: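 Wild-type T. b. brucei trypomastigotes, tested alongside the P2 knockout (TbAT1-/-). Alamar Blue viability assay used to derive IC50 values.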

[3] = system: Trypanosoma brucei rhodesiense; assay: Inhibitory concentration in vitro against blood stream Trypanosoma brucei rhodesiense incubated for 72 hr at 37 degree C; type: functional, organism-based
Outline: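 T. b. rhodesiense STIB900 trypomastigotes, a 1982 human isolate from Tanzania, grown in minimum essential medium with 2-mercaptoethanol and 15% heat-inactivated horse serum. Drug dilutions 90 to 0.123 μg/mL, 72 h at 37 °C, 5% CO2.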

[4] = system: Trypanosoma brucei brucei; assay: In vitro inhibitory concentration against blood stream Trypanosoma brucei brucei AT1 knockout mutant with a non functional P2 transporter incubated for 72 h at 37 degree C; type: organism-based
Outline: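 Bloodstream T. b. brucei trypomastigotes, wild type or P2 transporter knockout (TbAT1-/-), were tested side by side. Viability was read by Alamar Blue fluorescence and IC50 values were determined.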

[5] = molecular target: T1, Nucleoside transporter 2 (Trypanosoma brucei brucei) (UniProt Q9U763); assay: In vitro inhibitory concentration against P2 aminopurine transporter of Trypanosoma brucei brucei 427 adenosine (0.5 uM) uptake in presence of 1 mM inosine
T1 sequence (whole entry): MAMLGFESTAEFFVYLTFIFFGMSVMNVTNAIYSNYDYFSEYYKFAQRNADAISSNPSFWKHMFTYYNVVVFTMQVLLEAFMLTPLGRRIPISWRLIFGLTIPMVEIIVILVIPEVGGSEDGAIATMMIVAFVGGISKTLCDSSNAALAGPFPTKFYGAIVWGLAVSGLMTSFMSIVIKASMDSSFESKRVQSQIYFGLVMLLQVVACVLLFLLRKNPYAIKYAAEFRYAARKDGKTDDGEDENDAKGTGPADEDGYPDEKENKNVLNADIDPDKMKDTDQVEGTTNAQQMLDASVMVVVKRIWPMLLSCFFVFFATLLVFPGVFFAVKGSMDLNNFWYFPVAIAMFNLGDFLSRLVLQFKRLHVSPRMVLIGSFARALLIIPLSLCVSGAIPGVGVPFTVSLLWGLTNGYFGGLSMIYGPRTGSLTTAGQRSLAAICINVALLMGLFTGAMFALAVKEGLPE
Outline: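 Blood-purified T. b. brucei 427 held on ice in Carter's buffered saline. Uptake of radiolabeled adenosine fixed at 0.5 μM via P2, measured with 1 mM inosine present to block P1, by centrifugation through oil over a range of inhibitor concentrations. IC50 obtained by plotting inhibition against inhibitor concentration.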

Leishmania donovani [6] = assay: Inhibitory concentration in vitro against intracellular amastigotes of Leishmania donovani in mouse peritoneal macrophages incubated for 96 hr at […]; tox is toxic to macrophages
L6 = assay: Concentration causing cytotoxicity to 50% of L-6 rat skeletal myoblasts; type: functional, cell-based
Outline: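 L-6 rat skeletal myoblasts run in the same Alamar Blue assay as the trypanosome screen. Serial dilutions spanning 90 to 0.123 μg/mL, 72 h at 37 °C under 5% CO2, then Alamar Blue for a further 2–4 h. Fluorescence read at ex 536/em 588 nm and expressed as % of control to give IC50.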

Mus musculus [7] = assay: In vivo antitrypanosomal activity at a dose of 4*20 mg/kg, i.p., in mice infected with Trypanosoma brucei rhodesiense STIB 900 strain, measured as survival days (control 7 days); type: functional
Mus musculus [8] = assay: In vivo antitrypanosomal activity at a dose of 4*20 mg/kg, i.p., in mice infected with Trypanosoma brucei rhodesiense STIB 900 strain; 0/4; type: functional
Trypanosoma cruzi [9] = assay: In vivo activity at a dose of 15 mg/kg, i.p., for 5 doses in rodent model with Trypanosoma cruzi, measured as survival days (control 13 days); conditions: route intraperitoneal
Trypanosoma brucei [10] = assay: Inhibitory concentration against wild-type (427) Trypanosoma brucei; type: functional, organism-based
Trypanosoma brucei [11] = assay: Inhibitory concentration against RAD51-/- mutant Trypanosoma brucei
Trypanosoma cruzi [12] = assay: In vivo activity at a dose of 45 mg/kg, p.o., for 5 doses in rodent model with Trypanosoma cruzi, measured as survival days (control 13 days); conditions: route oral
Trypanosoma cruzi [13] = assay: In vivo percent inhibition of compound at a dose of 45 mg/kg, p.o., for 5 doses in rodent model with Trypanosoma cruzi [ND = not determined]; conditions: po
Leishmania donovani [14] = assay: Inhibitory concentration in vitro against intracellular amastigotes of Leishmania donovani in mouse peritoneal macrophages incubated for 96 hr at 27 degree C
Mus musculus [15] = assay: In vivo antitrypanosomal activity at a dose of 4*1 mg/kg, i.p., in mice infected with Trypanosoma brucei brucei STIB 795 strain, measured as survival days (control 7 days); type: functional
Mus musculus [16] = assay: In vivo antitrypanosomal activity at a dose of 4*8 mg/kg, i.p., in mice infected with Trypanosoma brucei rhodesiense STIB 900 strain, measured as survival days (control 7 days); ND is not determined; type: functional
Mus musculus [17] = assay: In vivo antitrypanosomal activity at a dose of 4*1 mg/kg, i.p., in mice infected with Trypanosoma brucei rhodesiense STIB 900 strain, measured as cured/infected; 0/4; type: functional
Mus musculus [18] = assay: In vivo antitrypanosomal activity at a dose of 4*1 mg/kg, i.p., in mice infected with Trypanosoma brucei rhodesiense STIB 900 strain, measured as survival days (control 7 days); ND is not determined; type: functional
Mus musculus [19] = assay: In vivo antitrypanosomal activity at a dose of 4*1 mg/kg, i.p., in mice infected with Trypanosoma brucei brucei STIB 795 strain; 2/4; type: functional
Mus musculus [20] = assay: In vivo antitrypanosomal activity at a dose of 4*8 mg/kg, i.p., in mice infected with Trypanosoma brucei rhodesiense STIB 900 strain, measured as cured/infected; 4/4; type: functional
Mus musculus [21] = assay: In vivo antitrypanosomal activity at a dose of 4*20 mg/kg, i.p., in mice infected with Trypanosoma brucei rhodesiense STIB 900 strain; 1/4; type: functional
Mus musculus [22] = assay: In vivo antitrypanosomal activity at a dose of 4*20 mg/kg, i.p., in mice infected with Trypanosoma brucei brucei STIB 795 strain, measured as survival days (control 7 days); type: functional
Mus musculus [23] = assay: In vivo antitrypanosomal activity at a dose of 4*20 mg/kg, i.p., in mice infected with Trypanosoma brucei brucei STIB 795 strain; 4/4; type: functional
Mus musculus [24] = assay: In vivo antitrypanosomal activity at a dose of 4*20 mg/kg, i.p., in mice infected with Trypanosoma brucei rhodesiense STIB 900 strain, measured as survival days (control 6.5 days); type: functional
Trypanosoma cruzi [25] = assay: In vivo activity at a dose of 25 mg/kg, i.p., for 5 doses in rodent model with Trypanosoma cruzi, measured as survival days (control 13 days); conditions: route intraperitoneal
Mus musculus [26] = assay: In vivo antitrypanosomal activity at a dose of 4*20 mg/kg, i.p., in mice infected with Trypanosoma brucei rhodesiense STIB 900 strain, measured as survival days (control 7 days); ND is not determined; type: functional
Mus musculus [27] = assay: In vivo antitrypanosomal activity at a dose of 4*5 mg/kg, i.p., in mice infected with Trypanosoma brucei brucei STIB 795 strain; 4/4; type: functional
Mus musculus [28] = assay: In vivo antitrypanosomal activity at a dose of 4*20 mg/kg, i.p., in mice infected with Trypanosoma brucei rhodesiense STIB 900 strain, measured as cured/infected; 0/4; type: functional
Mus musculus [29] = assay: In vivo antitrypanosomal activity at a dose of 4*5 mg/kg, i.p., in mice infected with Trypanosoma brucei brucei STIB 795 strain, measured as survival days (control 7 days); type: functional
Mus musculus [30] = assay: In vivo antitrypanosomal activity at a dose of 4*20 mg/kg, i.p., in mice infected with Trypanosoma brucei brucei STIB 795 strain; 0/4; type: functional

SMILES | IC50 (Trypanosoma cruzi [1]) | IC50 [2] | IC50 [3] | IC50 [4] | IC50 [5] | IC50 (Leishmania donovani [6]) | IC50 (L6) | other results
Nc1nc(N)nc(N/N=C/c2ccccc2[N+](=O)[O-])n1 | 328 µM | > 75 µM | 36.5 µM | – | – | – | – | –
NNc1nc(N)nc(N)n1 | – | > 200 µM | – | > 200 µM | 11.9 µM | – | – | –
CN(C)c1nc(N/N=C/c2ccc([N+](=O)[O-])o2)nc(N(C)C)n1 | 0.38 µM | 0.2 µM | 0.003 µM | 0.3 µM | 129 µM | Toxic | 18.7 µM | Survival (Mus musculus [7]): 7.25 days; Cured/Infected (Mus musculus [8]): 0; Survival (Trypanosoma cruzi [9]): 12.8 days
O=C(Cn1ccnc1[N+](=O)[O-])NCc1ccccc1 [BENZNIDAZOLE] | – | – | – | – | – | – | – | IC50 (Trypanosoma brucei [10]; Trypanosoma brucei): 116 µM; IC50 (Trypanosoma brucei [11]): 114 µM; Survival (Trypanosoma cruzi [12]): >30 days; inhibition in vivo at 45 mg/kg (Trypanosoma cruzi [13]): 100%
Nc1nc(N)nc(N/N=C/c2ccc([N+](=O)[O-])s2)n1 | 2.6 µM | 0.85 µM | 0.24 µM | 1.52 µM | 1.9 µM | Toxic | 11.8 µM | –
Nc1nc(N)nc(Nc2ccc([As]3SCC(CO)S3)cc2)n1 (stereo not given) [MELARSOPROL] | 0.006 µM | 0.053 µM | 0.006 µM | 0.12 µM | 1.2 µM | – | – | IC50 (Leishmania donovani [14]): 7.8 µM; Survival (Mus musculus [15]): >60 days; Survival (Mus musculus [16]): >60 days; Cured/Infected (Mus musculus [17]): 0; Survival (Mus musculus [18]): 21.25 days; Cured/Infected (Mus musculus [19]): 2; Cured/Infected (Mus musculus [20]): 4
CC1CS(=O)(=O)CCN1/N=C/c1ccc([N+](=O)[O-])o1 (stereo not given) [NIFURTIMOX] | 1.5 µM | 5.6 µM | 1.5 µM | – | – | – | 68 µM | IC50 (Leishmania donovani [14]): 68 µM; IC50 (Trypanosoma brucei [10]): 4.1 µM and 11.4 µM; IC50 (Trypanosoma brucei [11]): 4.3 µM
Nc1nc(N)nc(N/N=C/c2ccco2)n1 | > 400 µM | 16.5 µM | 12.9 µM | 29.3 µM | 15.9 µM | Toxic | > 400 µM | –
O=[N+]([O-])c1ccc(/C=N/O)o1 [NIFUROXIME] | – | 1.18 µM | 0.68 µM | 1.26 µM | 300 µM | Toxic | 40 µM | –
Nc1nc(N)nc(N/N=C/c2ccc([N+](=O)[O-])o2)n1 | 2.1 µM | 0.23 µM | 0.025 µM | 0.38 µM | 22.9 µM | – | 183 µM | IC50 (Leishmania donovani [14]): > 12.5 µM; Cured/Infected (Mus musculus [21]): 1; Survival (Mus musculus [22]): >60 days; IC50 (Trypanosoma brucei [10]): 0.08 µM; IC50 (Trypanosoma brucei [10]; Trypanosoma brucei): 0.08 µM; Cured/Infected (Mus musculus [23]): 4; IC50 (Trypanosoma brucei [11]): 0.1 µM; Survival (Mus musculus [24]): 35.25 days; Survival (Trypanosoma cruzi [25]): 13 days
N=C(N)c1ccc(OCCCCCOc2ccc(C(=N)N)cc2)cc1 [PENTAMIDINE] | – | – | – | – | – | – | – | Survival (Mus musculus [26]): 42.75 days; Cured/Infected (Mus musculus [27]): 4; Cured/Infected (Mus musculus [28]): 0; Survival (Mus musculus [29]): >60 days
N/N=C/c1ccc([N+](=O)[O-])o1 | – | 23.5 µM | 2.3 µM | 13.5 µM | 404 µM | Toxic | 20 µM | –
CNc1nc(NC)nc(N/N=C/c2ccc([N+](=O)[O-])o2)n1 | 0.24 µM | – | 0.01 µM | – | – | – | 44.1 µM | IC50 (Leishmania donovani [14]): 3.14 µM; Survival (Mus musculus [22]): 5.25 days; Cured/Infected (Mus musculus [30]): 0
Nc1nc(N)nc(N/N=C/c2cccs2)n1 | 85.8 µM | 89 µM | 10.2 µM | 170 µM | 4.9 µM | Toxic | 78.2 µM | –
N#Cc1ccc(/C=N/Nc2nc(N)nc(N)n2)o1 | 122 µM | – | 46.3 µM | – | – | – | – | –
Nc1nc(N)nc(N/N=C/c2ccc([N+](=O)[O-])cc2)n1 | 91.5 µM | > 75 µM | 29.9 µM | – | – | – | – | –
Nc1nc(N)nc(N/N=C/c2cccc([N+](=O)[O-])c2)n1 | 328 µM | > 75 µM | 52.9 µM | – | – | – | – | –
